This is a sample that favours compounds with a hit; in the whole collection about 5.7% have one here.
Beta apoptosis – beta cell apoptosis inhibition; AID 435005; protection from apoptosis, % (no concentration beside the values); 300,000 compounds, 0.8% hits; INS-1E cytokine-induced death, ATP luminescence, 48 h; percent of positive-control rescue, neutral wells zero;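 active means Every replicate reaches about 75%, or at least half do and their mean reaches it too, limit read from the data; inconclusive means At least half of replicates reach the limit but their mean does not; inactive means Under half of replicates reach the limit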;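 further: higher means more ATP so stronger rescue from cytokine killing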
SKKanGAS inh – SKKanGAS growth inhibition; inhibition, % at 7.5 µM; 300,000 compounds, 1.3% hits; AID 1662; S. pyogenes SKKanGAS, kanamycin growth, BacTiter-Glo, 6 h;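 active means mean replicate score, as percent of positive control median, at least 50; inconclusive means mean below 50 but one replicate at or above 50; inactive means mean and every replicate below 50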;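 further: strain carries kanamycin resistance gene driven by streptokinase promoter and grows in 40 µg/ml kanamycin; loss of luminescence reflects streptokinase promoter inhibition or plain growth inhibition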
CSC inhib – cancer stem cell inhibition. cancer stem cell-like cells viability, luminescence. inhibition, % at 7.5 µM. 300,000 compounds, 1.1% hits. AID 2717; in the data active means inhibition above about 75%; inconclusive means no clear call, values can overlap the other calls; tested in HMLE shEcad cells
T cruzi inh – T. cruzi replication inhibition. T. cruzi beta-gal in NIH3T3, luminescence, 90 h. AID 1885. inhibition, % (test concentration not listed). 300,000 compounds, 1.4% hits;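 active means mean inhibition across valid replicates above about 55%, limit read from the data; inconclusive means mean below that limit but half or more replicates reach it; inactive means mean below it, under half of replicates reach it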;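 further: signal also drops with host cell toxicity which is not excluded here; higher percent means less beta-gal luminescence so fewer parasites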
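System – NIH/3T3 host cells with β-galactosidase reporter T. cruzi · Doses – single 50 nL compound addition per well in DMSO · Reagent – 5000 T. cruzi trypomastigotes/well · Medium – Low-serum DMEM with 2% FBS · Timing – ≥90 h infection period, 3 h prior cell attachment · Evaluation – parasite load inhibition, % · Technique – GalScreen luminescence, 60 min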
Mdm2 MdmX PPI – disrupts the human Mdm2-MdmX interaction. SaOS-2 split-luciferase Mdm2/MdmX complementation, luminescence. inhibition, % at 8 µM. 330,000 compounds, 3% hits. AID 485346;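 active means inhibition of at least 50% at 8 µM in the primary screen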
Target sequence (O15151 whole entry, looked up): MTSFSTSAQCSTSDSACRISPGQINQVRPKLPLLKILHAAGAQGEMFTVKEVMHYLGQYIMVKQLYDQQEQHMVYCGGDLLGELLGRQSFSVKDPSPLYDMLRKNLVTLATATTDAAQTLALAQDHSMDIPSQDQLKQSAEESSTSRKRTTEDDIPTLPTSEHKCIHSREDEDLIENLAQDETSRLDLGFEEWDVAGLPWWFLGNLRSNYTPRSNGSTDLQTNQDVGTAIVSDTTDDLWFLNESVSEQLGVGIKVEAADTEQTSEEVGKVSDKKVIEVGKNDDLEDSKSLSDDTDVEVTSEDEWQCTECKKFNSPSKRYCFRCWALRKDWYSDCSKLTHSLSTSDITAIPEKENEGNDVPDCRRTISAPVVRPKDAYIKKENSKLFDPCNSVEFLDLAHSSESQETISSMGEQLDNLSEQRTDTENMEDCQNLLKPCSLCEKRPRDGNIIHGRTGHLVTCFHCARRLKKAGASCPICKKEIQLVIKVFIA
Target sequence (Q00987 whole entry, looked up): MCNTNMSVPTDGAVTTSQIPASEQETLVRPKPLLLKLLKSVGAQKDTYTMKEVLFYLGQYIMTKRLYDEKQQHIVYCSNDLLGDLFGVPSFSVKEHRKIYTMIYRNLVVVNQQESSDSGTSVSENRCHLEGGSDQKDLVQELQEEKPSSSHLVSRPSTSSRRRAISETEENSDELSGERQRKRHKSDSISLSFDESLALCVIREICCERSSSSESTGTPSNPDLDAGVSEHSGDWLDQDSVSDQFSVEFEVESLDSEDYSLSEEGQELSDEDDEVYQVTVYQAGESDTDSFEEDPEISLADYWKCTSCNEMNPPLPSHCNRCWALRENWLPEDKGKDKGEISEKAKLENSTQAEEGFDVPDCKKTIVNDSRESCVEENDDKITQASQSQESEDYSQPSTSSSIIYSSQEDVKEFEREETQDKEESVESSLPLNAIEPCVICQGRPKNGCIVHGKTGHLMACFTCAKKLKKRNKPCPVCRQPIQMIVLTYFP
Calb FLC – affects C. albicans growth with fluconazole; C. albicans CaCi-2 (fluconazole-resistant clinical isolate) + fluconazole, Alamar Blue growth, 48 h; AID 1979; 300,000 compounds, 0.57% hits; growth inhibition, % (concentration not given with the values);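 active means growth inhibition above about 58% in most replicates, limit read from the data, passing the limit was not always enough; inconclusive means exactly half the replicates above a set limit; inactive means most replicates below a set limit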;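 further: all wells also contain fluconazole at 8 µg/ml as a sub-toxic cotreatment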
Each line names hits and unclear results; the compound was inactive in the other large screens.

c1ccc2nc(-c3nc4ccccc4[nH]3)ccc2c1	CSC inhib 76
C/C(=N\NC(=S)NCC(C)(C)C)c1cc(F)cc(F)c1O	SKKanGAS inh 90
O=C(CCc1ccc(Oc2cc([N+](=O)[O-])cc([N+](=O)[O-])c2)cc1)NC1CCCC1	T cruzi inh 62.7
CCCCOc1ccc(C(=O)CCN2CCOCC2)cc1	T cruzi inh 56
O=C(NN(c1ccccc1)c1ccccc1)c1ccc([N+](=O)[O-])o1	T cruzi inh 63.6, Calb FLC inconclusive
COC(=O)c1c(NC(NC(=O)C(C)(C)C)C(Cl)(Cl)Cl)sc2c1CCC2 (stereo not given)	SKKanGAS inh 59.2
O=C(Nc1ccc(F)cc1)c1nc2c(nnn2Cc2cccc3ccccc23)c(=O)[nH]1	SKKanGAS inh 61.7
COCCN1C(=O)/C(=C/c2ccc(OCc3ccc(C(=O)O)cc3)c(OC)c2)SC1=Nc1ccccc1	SKKanGAS inh 91 (no result: Beta apoptosis)
c1ccc(COc2ccc(OCCN3CCCCC3)cc2)cc1	none (no result: Beta apoptosis, CSC inhib)
Cc1ccc(C)c(N2CCN(C(=O)c3ccc(Cn4c(=S)[nH]c5ccc(N6CCOCC6)cc5c4=O)cc3)CC2)c1	T cruzi inh 75
COc1ccc(C2=Nn3c(nnc3-c3ccncc3)SC2)cc1OC	none (no result: CSC inhib)
COc1ccc(Cl)cc1NC(=O)CN(C)C(=O)c1sccc1-c1ccccc1	none (no result: SKKanGAS inh, T cruzi inh, Calb FLC)
COc1ccc(NC(=O)c2cc(-c3cc(C)cc(C)c3O)n[nH]2)cc1Cl	SKKanGAS inh 99.5, CSC inhib 99.3
CN(C)CCNC(=O)c1ccc2c(=O)n(Cc3ccc(Cl)cc3)c(=S)[nH]c2c1	none
COc1ccc2cc3cc(C(=O)N4CCN(c5ccccc5)CC4)oc3nc2c1	none
Fc1ccc2[nH]c3c(N4CCN(c5ccccc5)CC4)ncnc3c2c1	Beta apoptosis 89.2
CCN(CC)CCOC(=O)c1ccc(N/C=C(/C#N)c2nc(-c3ccc(OC)c(OC)c3)cs2)cc1	none
CN(c1ccccc1)S(=O)(=O)c1cccc(C(=O)NCC(=O)Nc2ccc(F)c(F)c2F)c1	none (no result: SKKanGAS inh, T cruzi inh, Calb FLC)
COc1ccccc1CNS(=O)(=O)c1ccc(-n2cnnn2)c(OC)c1	none
Cc1ccc(NC(=O)C2CCCO2)c(Br)c1 (stereo not given)	none
Cc1csc(=O)n1CCC(=O)OCC(=O)Nc1ccc(Cl)cn1	none (no result: Calb FLC)
CCOc1ccc(CN2CCCC(N3CCN(c4ccc(OC)cc4)CC3)C2)cc1 (stereo not given)	T cruzi inh 58.6
COc1ccc(/C=C(\NC(=O)c2cccs2)C(=O)NN)cc1OC	none
Cc1ccc(-c2csc(/C=C3\SC(C)C(=O)N3CC(=O)Nc3ccccc3F)n2)cc1 (stereo not given)	none
CC(C)Cn1c(=O)c(C(=O)N/N=C/c2cccc(F)c2)c(O)c2ccccc21	SKKanGAS inh 64
O=C(COC(=O)CCN1C(=O)C2CC=CCC2C1=O)Nc1ccc(Cl)cc1F (stereo not given)	none (no result: SKKanGAS inh, CSC inhib, T cruzi inh, Calb FLC)
CCCCOc1ncnc2c1[nH]c1ccc(F)cc12	Beta apoptosis 109.8, CSC inhib inconclusive
O=C1NC2(CCN(Cc3ccccc3)CC2)Oc2ccccc21	Calb FLC inconclusive (no result: CSC inhib)
COc1ccc(CCNC(=O)C(=O)NCC2OCCN2S(=O)(=O)c2ccc3c(c2)OCCO3)cc1OC (stereo not given)	none
S=C(Nc1ccc(Cl)cc1)Nc1cccc2cnccc12	Beta apoptosis 91
O=C(NCC1CCCN(Cc2ccccc2F)C1)c1cccc(C(F)(F)F)c1 (stereo not given)	T cruzi inh 66.3
CN1CCN(C(=O)c2cnn(-c3ccccc3)c2NC(=O)c2ccccc2)CC1	Calb FLC 94
CC(=O)C1=C(C)NC(SCC(=O)c2cc(Cl)ccc2Cl)=C(C#N)C1c1ccco1 (stereo not given)	none (no result: Beta apoptosis, CSC inhib)
O=[N+]([O-])c1ccc(/C=N/Nc2nc(-c3ccccc3)c3cc(Br)ccc3n2)o1	SKKanGAS inh 95, T cruzi inh inconclusive
O=S(=O)(c1cccc(Br)c1)N1CCN(c2ccnc3cc(Cl)ccc23)CC1	none
Cc1cc(C)cc(C(=O)NC(=S)Nc2ccc(Cc3ccncc3)cc2)c1	none
Oc1ccccc1/C=N/Nc1ncc(Br)cn1	Beta apoptosis 87 (no result: Mdm2 MdmX PPI)
Cc1[nH]c(=S)c(C#N)c(C)c1CC(=O)c1ccc(Br)cc1	none (no result: Beta apoptosis)
COc1cccc(N(CC(=O)N2CCCC2)S(C)(=O)=O)c1	none (no result: Beta apoptosis)
COc1cc(C)c(NC(=O)c2cccc(S(=O)(=O)N3CCCC3)c2)cc1OC	none (no result: SKKanGAS inh, CSC inhib, T cruzi inh, Calb FLC)
COc1cc2c(-c3ccc4[nH]ccc4c3)c(-c3ccc(C#N)cc3)oc(=O)c2cc1OC	none (no result: SKKanGAS inh, T cruzi inh, Calb FLC)
Cc1cc(C)cc(N=c2c([N+](=O)[O-])nn(-c3cccc(Cl)c3)n2O)c1	none (no result: CSC inhib)
CC(=O)OCC1=C(C(=O)O)N2C(=O)[C@@H](NC(=O)CSc3ccncc3)[C@H]2SC1	none (no result: Beta apoptosis, SKKanGAS inh, CSC inhib, T cruzi inh, Calb FLC)
CCN(Cc1ccncc1)C(=O)c1cc(COc2ccc(C)c(C)c2)on1	T cruzi inh 56.2
CN1C[C@@H]2C(c3ccccc3)C3(c4ccccc4)CC2(C3)[C@H]1c1ccccc1 (stereo not given in full)	Calb FLC 110
O=C(/C=C/c1ccc([N+](=O)[O-])cc1)/C=C/c1ccco1	CSC inhib 76
Oc1ccc(-c2nccc(-c3ccc(Cl)cc3Cl)n2)cc1	T cruzi inh 79
Cc1ccc(C)c(S(=O)(=O)N2CCN(C(=O)CCCc3c[nH]c4ccccc34)CC2)c1	T cruzi inh 64
CCCCCCCCCC(=O)N[C@@H]1c2cc(OC)c(OC)cc2C[C@H]1O	none (no result: Beta apoptosis, SKKanGAS inh, CSC inhib, T cruzi inh, Calb FLC)
Cc1cccc(N2CCN(C(=O)c3ccc(N4CCCC4=O)cc3)CC2C)c1 (stereo not given)	none (no result: CSC inhib)
Cc1c(C)c(C)c(S(=O)(=O)Nc2ccc3[nH]c(=O)[nH]c3c2)c(C)c1C	none
CC1CCCCC1NC(=O)COC(=O)c1ccc2c(=O)n3c(nc2c1)CCC3 (stereo not given)	none (no result: SKKanGAS inh, T cruzi inh, Calb FLC)
c1ccc(N/N=C(\Cc2ncc[nH]2)c2ccccc2)cc1	Calb FLC 114
NC(=O)CC(NC(=O)c1cccc(Br)c1)c1ccc(NC2CCCCCCC2)c([N+](=O)[O-])c1 (stereo not given)	none
COc1ccc(C(=O)CSc2nnc(CN3CCCCC3)n2-c2ccc(Cl)cc2)cc1OC	CSC inhib 140
O=C(c1ccc(CN2CCOCC2)cc1)N1CCN(c2cccc(Cl)c2)CC1	T cruzi inh inconclusive
C=CCn1c(C)cc(C2=NNC(=Nc3ccc(C)cc3)SC2)c1C	none
CC(OC(=O)C1CC1)C(=O)Nc1cc(Cl)cc(Cl)c1 (stereo not given)	none (no result: SKKanGAS inh, T cruzi inh, Calb FLC)
COc1ccc(C(=O)C2CCCN(Cc3cnc(N4CCCC4)s3)C2)cc1OC (stereo not given)	T cruzi inh 67.0
NNc1nc(-c2ccccc2)cc(-c2ccccc2)n1	CSC inhib 80
O=C(Nc1ccc(Br)c2ccccc12)c1ccc2ccccc2c1O	SKKanGAS inh 100, CSC inhib 108 (no result: Mdm2 MdmX PPI)
Cc1ccc(-c2c[n+]3c(n2-c2ccccc2)SCC3)cc1	Beta apoptosis 106.1, T cruzi inh 65.8, Calb FLC inconclusive
O=C(NCc1ccccc1)C(=O)Nc1nc(C23CC4CC(CC(C4)C2)C3)cs1	SKKanGAS inh 101.6
CCOc1ccc(C2=Nn3c(nnc3-c3ccccc3OC)SC2)cc1	Calb FLC inconclusive (no result: Mdm2 MdmX PPI)
COc1ccc(/C=C/c2c(-c3ccc(OC)cc3)oc3ccccc23)cc1	none
CCC1Sc2ccc(S(=O)(=O)CCC(=O)Nc3c(Cl)cc(OC)cc3OC)cc2NC1=O (stereo not given)	none

Bioassay records: PubChem BioAssay, several laboratories
